Assay results as given in ChEMBL document CHEMBL2010702, “Design and evaluation of a series of pyrazolopyrimidines as p70S6K inhibitors” (Bioorg Med Chem Lett, 2012).

Key:
[1] = target: Ribosomal protein S6 kinase beta-1 (Homo sapiens, UniProt P23443, D18H/T412E); experiment: Inhibition of human p70S6K D18H and T412E mutant using RRRLSSLRA as substrate after 3 hrs by luciferase-luciferin-coupled chemiluminescence assay
[2] = Inhibition of p70S6K-mediated S6 phosphorylation in human A549 cells after 3 hrs by chemiluminescence assay; format: cell-based; settings: A549, 3 h
How it was run: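 A549 cells seeded at 7.5 × 10^3/well in DMEM with 10% FBS and 1% non-essential amino acids, grown 48 h at 37 °C, then exposed 3 h to compound ([…], triplicate, 0.2% DMSO). Fixed in formaldehyde, blocked, probed overnight at 4 °C with anti-phospho-S6 (Ser240/244) or anti-total-S6, then HRP secondary; chemiluminescent ELISA read-out.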

[3] = target: Ribosomal protein S6 kinase alpha-3 (Homo sapiens, UniProt P51812); experiment: Inhibition of Rsk2
[4] = Inhibition of PKA
[5] = target: RAC-alpha serine/threonine-protein kinase (Homo sapiens, UniProt P31749); experiment: Inhibition of Akt1
[6] = target: RAC-beta serine/threonine-protein kinase (Homo sapiens, UniProt P31751); experiment: Inhibition of Akt2
[7] = Clearance in rat at 2.5 mg/kg, iv and 2.5 mg/kg, po; format: ADME, organism-based; settings: in vivo
[8] = Volume of distribution in rat at 2.5 mg/kg, iv and 2.5 mg/kg, po; format: ADME, organism-based; settings: in vivo
[9] = Half life in rat at 2.5 mg/kg, iv; format: ADME, organism-based; design: dose 2.5 mg/kg, route intravenous; settings: in vivo
[10] = Half life in rat at 2.5 mg/kg, po; format: ADME, organism-based; design: dose 2.5 mg/kg, route oral; settings: in vivo
[11] = Oral bioavailability in rat at 2.5 mg/kg; format: ADME, organism-based; settings: in vivo
[12] = Cmax in rat at 2.5 mg/kg, iv; format: ADME, organism-based; design: dose 2.5 mg/kg, route intravenous; settings: in vivo
[13] = Cmax in rat at 2.5 mg/kg, po; format: ADME, organism-based; design: dose 2.5 mg/kg, route oral; settings: in vivo
[14] = tested on: Rattus norvegicus; experiment: Dose normalized AUC in rat at 2.5 mg/kg, iv; format: ADME, organism-based; design: dose 2.5 mg/kg, route intravenous; settings: in vivo
[15] = tested on: Rattus norvegicus; experiment: Dose normalized AUC in rat at 2.5 mg/kg, po; format: ADME, organism-based; design: dose 2.5 mg/kg, route oral; settings: in vivo
[16] = tested on: Mus musculus; experiment: Inhibition of p70S6K-mediated S6 phosphorylation in human PC3 cells xenografted in mouse at 100 mg/kg, po; format: functional; settings: PC-3
[17] = tested on: PC-3; experiment: Antitumor activity against human PC3 cells xenografted in mouse assessed as tumor growth inhibition at 30 mg/kg, po bid for 14 days; format: functional; settings: PC-3, 336 h, read-out: GI
How it was run: (§1)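 PC3 prostate carcinoma xenografts in mice; compound given orally at 30, 100 or 300 mg/kg twice daily for 14 days; tumor growth inhibition recorded.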

[18] = tested on: PC-3; experiment: Antitumor activity against human PC3 cells xenografted in mouse assessed as tumor growth inhibition at 100 mg/kg, po bid for 14 days; format: functional; settings: PC-3, 336 h, read-out: GI; how it was run: as §1
[19] = tested on: PC-3; experiment: Antitumor activity against human PC3 cells xenografted in mouse assessed as tumor growth inhibition at 300 mg/kg, po bid for 14 days; format: functional; settings: PC-3, 336 h, read-out: GI; how it was run: as §1
[20] = tested on: PC-3; experiment: Antitumor activity against human PC3 cells xenografted in mouse assessed as tumor growth inhibition compound administered po bid for 14 days; format: functional, organism-based; how it was run: as §1
[21] = target: Serine/threonine-protein kinase pim-1 (Homo sapiens, UniProt P11309); experiment: Inhibition of PIM1
Serine/threonine-protein kinase pim-1, sequence (P11309 whole entry): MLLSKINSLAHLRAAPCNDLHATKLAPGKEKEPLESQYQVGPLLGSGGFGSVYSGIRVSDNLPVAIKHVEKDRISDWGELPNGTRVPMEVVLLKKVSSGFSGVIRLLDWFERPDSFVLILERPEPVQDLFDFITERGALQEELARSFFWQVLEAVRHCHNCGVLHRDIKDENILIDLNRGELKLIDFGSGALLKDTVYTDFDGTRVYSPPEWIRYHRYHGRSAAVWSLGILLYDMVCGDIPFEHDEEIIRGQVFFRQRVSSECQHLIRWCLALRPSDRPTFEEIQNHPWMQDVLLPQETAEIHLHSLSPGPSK

Ribosomal protein S6 kinase beta-1, sequence (P23443 whole entry D18H/T412E): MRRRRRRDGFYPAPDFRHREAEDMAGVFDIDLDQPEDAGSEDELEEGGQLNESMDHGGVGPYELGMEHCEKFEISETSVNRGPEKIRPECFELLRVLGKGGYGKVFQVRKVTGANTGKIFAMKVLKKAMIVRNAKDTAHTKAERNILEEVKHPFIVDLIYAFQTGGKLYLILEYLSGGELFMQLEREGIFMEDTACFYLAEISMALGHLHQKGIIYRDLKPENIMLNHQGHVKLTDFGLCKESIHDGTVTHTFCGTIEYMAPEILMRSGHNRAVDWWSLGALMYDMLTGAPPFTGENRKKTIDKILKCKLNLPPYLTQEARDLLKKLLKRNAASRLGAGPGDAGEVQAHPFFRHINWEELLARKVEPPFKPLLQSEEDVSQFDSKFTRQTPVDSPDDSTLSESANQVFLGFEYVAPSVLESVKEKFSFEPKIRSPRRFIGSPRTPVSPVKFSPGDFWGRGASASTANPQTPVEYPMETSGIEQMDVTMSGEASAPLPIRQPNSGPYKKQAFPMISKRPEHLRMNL
RAC-alpha serine/threonine-protein kinase, sequence (P31749 whole entry): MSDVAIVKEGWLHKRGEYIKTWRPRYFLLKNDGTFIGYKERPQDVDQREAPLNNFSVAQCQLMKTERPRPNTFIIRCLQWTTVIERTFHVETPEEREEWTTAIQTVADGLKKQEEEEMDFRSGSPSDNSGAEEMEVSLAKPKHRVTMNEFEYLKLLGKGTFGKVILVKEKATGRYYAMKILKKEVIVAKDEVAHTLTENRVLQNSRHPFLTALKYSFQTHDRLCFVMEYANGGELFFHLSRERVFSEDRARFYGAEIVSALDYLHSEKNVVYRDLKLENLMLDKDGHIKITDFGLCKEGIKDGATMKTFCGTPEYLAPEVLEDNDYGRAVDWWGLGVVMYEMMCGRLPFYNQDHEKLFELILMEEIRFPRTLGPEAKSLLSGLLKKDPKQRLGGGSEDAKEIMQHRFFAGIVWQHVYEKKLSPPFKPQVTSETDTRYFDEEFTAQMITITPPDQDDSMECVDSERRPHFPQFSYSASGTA
RAC-beta serine/threonine-protein kinase, sequence (P31751 whole entry): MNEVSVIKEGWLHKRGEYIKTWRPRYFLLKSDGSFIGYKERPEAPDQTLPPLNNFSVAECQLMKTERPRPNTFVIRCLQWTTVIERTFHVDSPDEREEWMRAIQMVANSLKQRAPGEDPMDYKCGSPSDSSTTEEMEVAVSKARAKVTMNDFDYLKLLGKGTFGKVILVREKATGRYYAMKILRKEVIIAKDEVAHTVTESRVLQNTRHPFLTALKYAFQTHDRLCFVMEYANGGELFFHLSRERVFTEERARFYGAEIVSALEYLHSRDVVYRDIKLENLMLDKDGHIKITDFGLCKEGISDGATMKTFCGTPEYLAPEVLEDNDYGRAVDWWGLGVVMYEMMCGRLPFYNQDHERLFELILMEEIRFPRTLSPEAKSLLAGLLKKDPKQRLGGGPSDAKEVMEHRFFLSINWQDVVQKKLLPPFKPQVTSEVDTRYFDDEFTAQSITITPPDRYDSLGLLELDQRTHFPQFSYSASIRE
Ribosomal protein S6 kinase alpha-3, sequence (P51812 whole entry): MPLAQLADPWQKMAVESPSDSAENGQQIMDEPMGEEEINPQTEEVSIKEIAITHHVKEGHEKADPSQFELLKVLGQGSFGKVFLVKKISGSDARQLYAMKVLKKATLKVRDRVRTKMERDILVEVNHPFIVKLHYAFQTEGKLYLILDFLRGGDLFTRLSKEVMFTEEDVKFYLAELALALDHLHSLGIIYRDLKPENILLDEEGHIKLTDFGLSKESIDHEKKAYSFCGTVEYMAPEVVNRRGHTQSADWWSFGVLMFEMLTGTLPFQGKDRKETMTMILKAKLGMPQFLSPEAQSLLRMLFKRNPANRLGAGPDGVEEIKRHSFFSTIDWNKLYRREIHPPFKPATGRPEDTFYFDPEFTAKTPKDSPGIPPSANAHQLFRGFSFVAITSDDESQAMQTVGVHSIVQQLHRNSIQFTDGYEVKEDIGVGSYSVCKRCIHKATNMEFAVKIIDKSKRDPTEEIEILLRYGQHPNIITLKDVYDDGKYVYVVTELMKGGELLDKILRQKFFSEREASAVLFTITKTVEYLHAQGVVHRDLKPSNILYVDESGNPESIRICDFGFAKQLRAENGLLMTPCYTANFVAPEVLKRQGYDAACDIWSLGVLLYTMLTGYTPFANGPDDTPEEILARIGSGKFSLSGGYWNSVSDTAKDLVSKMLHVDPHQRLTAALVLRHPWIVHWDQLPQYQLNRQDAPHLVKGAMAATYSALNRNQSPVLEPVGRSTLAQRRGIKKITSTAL

SMILES | IC50 [1] [nM] | IC50 [2] [nM] | also measured
Nc1ncnc(N2CCN(c3cccc(Cl)c3)CC2)c1[N+](=O)[O-] | 85 | – | –
Clc1cccc(N2CCN(c3[nH]cnc4ncnc3-4)CC2)c1 | 196 | – | –
Cc1ccc(Cl)cc1N1CCN(c2ncnc3[nH]nc(Br)c23)CC1 | 7 | 86 | –
Cc1ccc(Cl)cc1N1CCN(c2ncnc3[nH]nc(C(C)C)c23)CC1 | 16 | 207 | –
Clc1cccc(N2CCN(c3ncnc4[nH]ccc34)CC2)c1 | 162 | – | –
CCc1n[nH]c2ncnc(N3CCN(c4cc(Cl)cc(OCCN(CC)CC)c4C)CC3)c12 | 11 | 339 | –
Cc1ccc(Cl)cc1N1CCN(c2ncnc3[nH]nc(C)c23)CC1 | 9 | 500 | –
CCCc1n[nH]c2ncnc(N3CCN(c4cc(Cl)ccc4C)CC3)c12 | 6 | 275 | –
Cc1nc(N2CCN(c3cc(Cl)ccc3C)CC2)c2cn[nH]c2n1 | > 2000 | – | –
Cc1ccc(Cl)cc1N1CCN(c2ncnc3[nH]nc(C(F)(F)F)c23)CC1 | 29 | 41 | –
CCc1n[nH]c2ncnc(N3CCN(c4cc(Cl)ccc4C)CC3)c12 | 6 | 150 | clearance [7]: 25.8 mL/min/kg; Vd [8]: 6.3 L/kg; half-life [9]: 426 min; half-life [10]: 84 min; bioavailability [11]: 2%; Cmax [12]: 6.29 µM; Cmax [13]: 30 nM; AUC/dose [14]: 1.74 µM·kg·h/mg; AUC/dose [15]: 0.02 µM·kg·h/mg
Cc1c(N)ncnc1N1CCN(c2cccc(Cl)c2)CC1 | > 2000 | – | –
CCc1n[nH]c2ncnc(N3CCN(c4cc(Cl)cc(OCCN5CCCC5)c4C)CC3)c12 | 5 | 243 | –
Nc1cc(N2CCN(c3cccc(Cl)c3)CC2)ncn1 | > 2000 | – | –
CCc1n[nH]c2ncnc(N3CCN(c4cc(Cl)cc(OCCN(C)C)c4C)CC3)c12 | 6 | 143 | –
Cc1ccc(Cl)cc1N1CCN(c2ncnc3[nH]ncc23)CC1 | 13 | 1130 | –
Clc1cccc(N2CCN(c3ncnc4[nH]ncc34)CC2)c1 | 107 | – | –

Compounds with a lower IC50 [1], results first:

IC50 [1] [nM] | IC50 [2] [nM] | SMILES | also measured
4 | 50 | Cc1c(NCCN(C)C)cc(Cl)cc1N1CCN(c2ncnc3[nH]nc(C(F)(F)F)c23)CC1 | IC50 [3]: 24 nM; IC50 [4]: 6 nM; IC50 [5]: 74 nM; IC50 [6]: 477 nM
3 | 80 | CCc1n[nH]c2ncnc(N3CCN(c4cc(Cl)cc(NCCN5CCCC5)c4C)CC3)c12 | –
3 | 211 | CCc1n[nH]c2ncnc(N3CCN(c4cc(Cl)cc(CCCN(CC)CC)c4C)CC3)c12 | –
3 | 184 | CCc1n[nH]c2ncnc(N3CCN(c4cc(Cl)cc(NCCN(CC)CC)c4C)CC3)c12 | –
3 | – | Cc1ccc(Cl)cc1N1CCN(c2ncnc(N)c2[N+](=O)[O-])CC1 | –
2 | 45 | CCc1n[nH]c2ncnc(N3CCN(c4cc(Cl)cc(NCCN(C)C)c4C)CC3)c12 | clearance [7]: 17.4 mL/min/kg; Vd [8]: 3.7 L/kg; half-life [9]: 174 min; half-life [10]: 198 min; bioavailability [11]: 23%; Cmax [12]: 1.47 µM; Cmax [13]: 150 nM; AUC/dose [14]: 1.72 µM·kg·h/mg; AUC/dose [15]: 0.45 µM·kg·h/mg; IC50 [3]: 68 nM; IC50 [4]: 42 nM; IC50 [5]: 371 nM; IC50 [6]: 3020 nM; inhibition in vivo at 100 mg/kg [16]: > 60%; inhibition in vivo at 30 mg/kg [17]: 21%; inhibition in vivo at 100 mg/kg [18]: 49%; inhibition in vivo at 300 mg/kg [19]: 69%; growth inhibition (GI) [20]: Dose-dependent effect
2 | 43 | Cc1c(NCCN(C)C)cc(Cl)cc1N1CCN(c2ncnc3[nH]nc(Br)c23)CC1 | IC50 [3]: 248 nM; IC50 [4]: 25 nM; IC50 [5]: 53 nM; IC50 [6]: 311 nM; IC50 [21]: < 500 nM
2 | 152 | CCc1n[nH]c2ncnc(N3CCN(c4cc(Cl)cc(CCCN5CCCC5)c4C)CC3)c12 | –
